Laboratory results taken from ChEMBL document CHEMBL4385635, “Styryl quinazolinones and its ethynyl derivatives induce myeloid differentiation” (Bioorg Med Chem Lett, 2019).
Calls of active or inactive are those of the source. The rule behind the calls is not given here.

Experiments:
HL-60 [1] = test: Induction of differentiation of human HL60 cells assessed as morphological changes at 3 uM after 7 days; format: functional, cell-based
Outline: (§1)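 HL-60 cells were treated with compound, with 0.1% DMSO as vehicle control. Differentiation was judged by Wright-Giemsa morphology and NBT reduction, each scored semi-quantitatively from − through ± to +++.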

HL-60 [2] = test: Induction of differentiation of human HL60 cells assessed as increase in CEBPA mRNA expression at by QT-PCR analysis; format: functional, cell-based
Outline: (§2)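 HL-60 cells were treated and CEBPA and CEBPE mRNA levels were measured by quantitative RT-PCR. Results are expressed as fold increase relative to DMSO-treated cells.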

HL-60 [3] = test: Induction of differentiation of human HL60 cells assessed as increase in CD11b positive cells after 7 days by flow cytometric analysis relative to control; format: functional, cell-based
Outline: (§3)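 HL-60 cells were exposed to compound for 7 days, then stained with APC-conjugated anti-human/mouse CD11b antibody, with rat IgG2b as isotype control. CD11b-positive cells were measured by flow cytometry and reported as percent increase relative to the DMSO vehicle.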

HL-60 [4] = test: Cytotoxicity against human HL60 cells assessed as reduction in cell viability at >3 uM; format: functional, cell-based
HL-60 [5] = test: Cytotoxicity against human HL60 cells assessed as reduction in cell viability at 3 uM; format: functional, cell-based
HL-60 [6] = test: Induction of apoptosis in human HL60 cells at 10 uM after 7 days; format: functional
Outline: (§4)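 Apoptosis in compound-treated HL-60 cells was scored semi-quantitatively (− to +++), alongside the differentiation read-outs, against a 0.1% DMSO vehicle control.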

HL-60 [7] = test: Induction of differentiation of human HL60 cells assessed as morphological changes at 10 uM after 7 days by NBT reduction assay; format: functional
Outline: (§5)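 HL-60 cells were screened for differentiation by Wright-Giemsa morphology and NBT reduction, and apoptosis was scored alongside. Controls were 0.1% DMSO as vehicle and ATRA at 1 μM as positive. Each result was graded on a semiquantitative scale (−, ±, + to +++).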

HL-60 [8] = test: Induction of differentiation of human HL60 cells assessed as morphological changes at 10 uM after 7 days by Wright-Giemsa staining based assay; format: functional; outline: as §5
L1210 = test: Cytotoxicity against mouse L1210 cells assessed as reduction in cell viability after 48 hrs by trypan blue staining-based hemocytometric analysis; format: functional; settings: L1210, 48 h
HL-60 [9] = test: Induction of differentiation of human HL60 cells assessed as morphological changes at 1 uM after 7 days by Wright-Giemsa staining based assay; format: functional
Outline: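 Compound-treated HL-60 cells were stained with Wright-Giemsa and examined for granulocytic morphology. Scoring was semi-quantitative (− to +++) against a 0.1% DMSO vehicle control.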

HL-60 [10] = test: Induction of apoptosis in human HL60 cells at 1 uM after 7 days; format: functional; outline: as §4
HL-60 [11] = test: Induction of differentiation of human HL60 cells assessed as morphological changes at 1 uM after 7 days by NBT reduction assay; format: functional
Outline: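 In compound-treated HL-60 cells, differentiation was read as NBT reduction. Scoring was semi-quantitative (−, ±, + to +++) against a 0.1% DMSO vehicle control.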

HL-60 [12] = test: Induction of differentiation of human HL60 cells assessed as increase in CEBPA mRNA expression at 1 uM by QT-PCR analysis; format: functional
Outline: (§6)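 HL-60 cells were treated with compound over a time course. CEBPA or CEBPE mRNA levels were measured and expressed as fold increase relative to the DMSO vehicle.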

HL-60 [13] = test: Induction of differentiation of human HL60 cells assessed as increase in CD11b positive cells at 1 uM after 7 days by flow cytometric analysis (reference value: 3.94%); format: functional; outline: as §3
HL-60 [14] = test: Induction of differentiation of human HL60 cells assessed as increase in CEBPE mRNA expression at 10 uM by QT-PCR analysis; format: functional; outline: as §2
HL-60 [15] = test: Induction of differentiation of human HL60 cells assessed as increase in CEBPA mRNA expression at 10 uM by QT-PCR analysis; format: functional; outline: as §2
HL-60 [16] = test: Induction of differentiation of human HL60 cells assessed as increase in CD11b positive cells at 10 uM after 7 days by flow cytometric analysis (reference value: 3.94%); format: functional
HL-60 [17] = test: Cytotoxicity against human HL60 cells assessed as reduction in cell viability at 1 uM; format: functional, cell-based
HL-60 [18] = test: Induction of differentiation of human HL60 cells assessed as morphological changes at 1 uM after 7 days; format: functional, cell-based; outline: as §1
HL-60 [19] = test: Induction of differentiation of human HL60 cells assessed as increase in CEBPE mRNA expression at 3 uM by QT-PCR analysis; format: functional; outline: as §2
HL-60 [20] = test: Induction of differentiation of human HL60 cells assessed as increase in CEBPA mRNA expression at 3 uM by QT-PCR analysis; format: functional; outline: as §2
HL-60 [21] = test: Induction of differentiation of human HL60 cells assessed as increase in CD11b positive cells at 5 uM after 7 days by flow cytometric analysis (reference value: 3.94%); format: functional
HL-60 [22] = test: Induction of apoptosis in human HL60 cells at 3 uM after 7 days; format: functional; outline: as §5
HL-60 [23] = test: Induction of differentiation of human HL60 cells assessed as morphological changes at 3 uM after 7 days by Wright-Giemsa staining based assay; format: functional; outline: as §5
HL-60 [24] = test: Induction of differentiation of human HL60 cells assessed as morphological changes at 3 uM after 7 days by NBT reduction assay; format: functional; outline: as §5
HL-60 [25] = test: Induction of differentiation of human HL60 cells assessed as increase in CD11b positive cells at 3 uM after 7 days by flow cytometric analysis (reference value: 3.94%); format: functional
Tubulin = Tubulin (Bos taurus, UniProt Q6B856+Q862L2+Q862F3); test: Inhibition of bovine brain tubulin polymerization
HL-60 [26] = test: Induction of differentiation of human HL60 cells assessed as morphological changes at 10 uM after 7 days; format: functional; outline: as §5
HL-60 [27] = test: Induction of differentiation of human HL60 cells assessed as increase in CD11b positive cells at 7 uM after 7 days by flow cytometric analysis (reference value: 3.94%); format: functional
HL-60 [28] = test: Induction of differentiation of human HL60 cells assessed as increase in CEBPE mRNA expression at 7 uM by QT-PCR analysis; format: functional; outline: as §2
HL-60 [29] = test: Induction of differentiation of human HL60 cells assessed as increase in CEBPA mRNA expression at 7 uM by QT-PCR analysis; format: functional; outline: as §2
HL-60 [30] = test: Induction of differentiation of human HL60 cells assessed as increase in CEBPE mRNA expression at by QT-PCR analysis; format: functional, cell-based; outline: as §6

O=c1[nH]c(/C=C/c2ccc([N+](=O)[O-])o2)nc2ccsc12
Activity (HL-60 [1]): inactive
Activity (HL-60 [2]): Active
Activity (HL-60 [3]): inactive
Activity (HL-60 [4]): Active
Activity (HL-60 [5]): Active
Activity (HL-60 [6]): 5 - 30%
Activity (HL-60 [7]): 5 - 30%

O=C(O)c1cccc(-n2c(/C=C/c3ccc([N+](=O)[O-])o3)nc3ccccc3c2=O)c1
Activity (HL-60 [8]): 5 - 30%
Activity (HL-60 [7]): 5 - 30%

COc1cc(/C=C/c2nc3ccccc3c(=O)n2-c2c(Cl)cccc2Cl)ccc1O
Activity (HL-60 [6]): 5 - 30%

Cc1cc(-n2c(/C=C/c3ccccc3)nc3ccc(Cl)cc3c2=O)n(-c2ccccc2)n1
IC50 (L1210): 15 µM

CC1=C(/C=C/C(C)=C/C=C/C(C)=C/C(=O)O)C(C)(C)CCC1 [TRETINOIN]
Activity (HL-60 [9]): >60%
Activity (HL-60 [10]): >60%
Activity (HL-60 [11]): >60%
Activity (HL-60 [2]; TDE = time-dependent effect): Tde
fold change (FC) (HL-60 [12]): 3
Activity (HL-60 [13]): 96.4%

O=c1c2sccc2nc(/C=C/c2ccc([N+](=O)[O-])o2)n1-c1ccc(Cl)cc1
Activity (HL-60 [1]): inactive
Activity (HL-60 [4]): Active
Activity (HL-60 [5]): Active
Activity (HL-60 [6]): 5 - 30%

O=c1c2ccccc2nc(/C=C/c2ccc([N+](=O)[O-])o2)n1-c1ccccc1F
fold change (FC) (HL-60 [14]): 6
Activity (HL-60 [2]; TDE = time-dependent effect): Tde
fold change (FC) (HL-60 [15]): 1.8
Activity (HL-60 [16]): 59%
Activity (HL-60 [6]): >60%
Activity (HL-60 [8]): 30 - 60%
Activity (HL-60 [7]): 30 - 60%

O=c1c2sccc2nc(/C=C/c2ccc([N+](=O)[O-])o2)n1-c1ccccc1Cl
Activity (HL-60 [2]): Active
Activity (HL-60 [3]): inactive
Activity (HL-60 [4]): Active
Activity (HL-60 [17]): Active
Activity (HL-60 [18]): inactive
Activity (HL-60 [6]): 5 - 30%
Activity (HL-60 [7]): 5 - 30%

O=c1c2sccc2nc(/C=C/c2ccc([N+](=O)[O-])o2)n1-c1cccc(Cl)c1
Activity (HL-60 [1]): inactive
Activity (HL-60 [4]): Active
Activity (HL-60 [5]): Active
Activity (HL-60 [6]): 5 - 30%

O=c1c2cc(F)ccc2nc(/C=C/c2ccc([N+](=O)[O-])o2)n1-c1ccccc1
fold change (FC) (HL-60 [19]): 10.3
Activity (HL-60 [2]; TDE = time-dependent effect): Tde
fold change (FC) (HL-60 [20]): 2.5
Activity (HL-60 [21]): 68.6%
Activity (HL-60 [22]): 30 - 60%
Activity (HL-60 [23]): 30 - 60%
Activity (HL-60 [24]): 30 - 60%
Activity (HL-60 [25]): 42.2%

Cc1ccc(-n2c(/C=C/c3ccc([N+](=O)[O-])o3)nc3ccsc3c2=O)cc1
Activity (HL-60 [4]): Active
Activity (HL-60 [6]): 5 - 30%

Oc1nc(/C=C/c2ccccc2)nc2ccc(Cl)cc12
IC50 (Tubulin): 2.5 µM

COc1ccccc1-n1c(/C=C/c2ccc(O)c(O)c2)nc2ccccc2c1=O
fold change (FC) (HL-60 [14]): 2.1
Activity (HL-60 [2]; TDE = time-dependent effect): Tde
fold change (FC) (HL-60 [15]): 1.5
Activity (HL-60 [16]): 25.9 - 51.2%
Activity (HL-60 [6]): 5 - 30%
Activity (HL-60 [8]): 5 - 30%
Activity (HL-60 [7]): 5 - 30%

C#Cc1ccc(-n2c(/C=C/c3ccc(O)cc3)nc3ccccc3c2=O)cc1
Activity (HL-60 [26]): 5 - 30%
Activity (HL-60 [6]): 5 - 30%
Activity (HL-60 [8]): 5 - 30%
Activity (HL-60 [7]): 5 - 30%

COc1ccccc1-n1c(/C=C/c2ccc([N+](=O)[O-])o2)nc2ccc(F)cc2c1=O
Activity (HL-60 [27]): 89%
fold change (FC) (HL-60 [28]): 2.6
Activity (HL-60 [2]; TDE = time-dependent effect): Tde
fold change (FC) (HL-60 [29]): 1.6
Activity (HL-60 [16]): 94.2%
Activity (HL-60 [22]): 30 - 60%
Activity (HL-60 [6]): >60%
Activity (HL-60 [23]): 5 - 30%
Activity (HL-60 [8]): 30 - 60%
Activity (HL-60 [24]): 5 - 30%
Activity (HL-60 [7]): 30 - 60%

Cc1cc(C#Cc2ccc(C(C)(C)C)cc2)ccc1-n1c(/C=C/c2ccc([N+](=O)[O-])o2)nc2ccccc2c1=O
Activity (HL-60 [30]): inactive
Activity (HL-60 [2]): inactive
Activity (HL-60 [3]): inactive
Activity (HL-60 [26]): 5 - 30%
Activity (HL-60 [6]): 5 - 30%
Activity (HL-60 [8]): 5 - 30%
Activity (HL-60 [7]): 5 - 30%
